Common to all, as to assay type: functional
A short description of assay [1]: Minimum inhibitory concentration against Herpes simplex Virus-2(G). In outline: (§1)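 Confluent E6SM fibroblast monolayers were infected with 100 CCID50 of virus (1 CCID50 infects 50% of inoculated cultures). After 1 h adsorption, residual virus was removed and cultures were incubated with 2- to 5-fold serial dilutions of compound. Inhibition of virus-induced cytopathicity was scored once the virus-infected controls reached full CPE (day 3 post-infection).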

Assay [2] can be described thus: Minimum inhibitory concentration against Herpes simplex Virus-1(F). The following applies: Human alphaherpesvirus 1. In outline: as §1
The nature of assay [3]: Minimum inhibitory concentration against Herpes simplex Virus-1 (McIntyre). The following applies: Human alphaherpesvirus 1. The method in brief: as §1
Assay [4] in a line: Minimum inhibitory concentration against Herpes simplex Virus-1 (KOS) (ACV). The following applies: Human alphaherpesvirus 1. The method in brief:
as §1

A short description of assay [5]: Minimum cytotoxic concentration in E6SM fibroblast cells. The settings on record: Homo sapiens, read-out: Min cytotoxic concentration.
Assay [6] in a line: Minimum inhibitory concentration against Herpes simplex Virus-1(KOS). The following applies: Human alphaherpesvirus 1. The method in brief: as §1
The nature of assay [7]: Minimum inhibitory concentration against Herpes simplex Virus-2(Lyons). The following applies: Human alphaherpesvirus 2. In outline: as §1
The nature of assay [8]: Minimum inhibitory concentration against Herpes simplex Virus-2(196). The settings on record: Human alphaherpesvirus 2. In outline:
as §1

Converted amounts (≈) assume the structure as drawn.

With `O=C(Oc1ccccc1)Oc1ccc(-c2cn3c(O)c4ncn(COC(CO)CO)c4nc3n2)cc1`, the MIC in assay [1] (Human alphaherpesvirus 2) was found to be 0.417 µM (≈ 0.205 µg/mL); in assay [2], 0.031 µM (≈ 0.0152 µg/mL); in assay [3], 0.781 µM (≈ 0.384 µg/mL); in assay [4], 19 µM (≈ 9.34 µg/mL); in assay [6], 0.008 µM (≈ 0.00393 µg/mL); in assay [7], 0.156 µM (≈ 0.0767 µg/mL). The molecule also came in with an MIC in assay [8] of 0.781 µM (≈ 0.384 µg/mL). Further, the MCC in assay [5] was found to be 814 µM.
For the molecule `O=C(Nc1ccc(-c2cn3c(O)c4ncn(COCCO)c4nc3n2)cc1)Oc1ccccc1`, the MIC was 2.5 µM (≈ 1.15 µg/mL) in assay [1] (Human alphaherpesvirus 2); 0.834 µM (≈ 0.384 µg/mL) in assay [2]; 0.834 µM (≈ 0.384 µg/mL) in assay [3]; 174 µM (≈ 80.1 µg/mL) in assay [4]; 1.1 µM (≈ 0.506 µg/mL) in assay [6]; 1.4 µM (≈ 0.645 µg/mL) in assay [7]. This molecule displayed an MIC in assay [8] of 1.4 µM (≈ 0.645 µg/mL). In addition, the MCC in assay [5] was 869 µM.
With `CC(=O)Nc1ccc(-c2cn3c(O)c4ncn(COCCO)c4nc3n2)cc1`, the MIC was found to be 8.4 µM (≈ 3.21 µg/mL) in assay [1] (Human alphaherpesvirus 2); 5 µM (≈ 1.91 µg/mL) in assay [2]; 25 µM (≈ 9.56 µg/mL) in assay [3]; 25 µM (≈ 9.56 µg/mL) in assay [4]; 6.7 µM (≈ 2.56 µg/mL) in assay [6]; 25 µM (≈ 9.56 µg/mL) in assay [7]. The molecule also displayed an MIC in assay [8] of 25 µM (≈ 9.56 µg/mL). Besides, in assay [5], the MCC came to 126 µM.
On to `CC(C)C(=O)Oc1ccc(-c2cn3c(O)c4ncn(COCCO)c4nc3n2)cc1`, for which the MIC in assay [1] (Human alphaherpesvirus 2) is 0.622 µM (≈ 0.256 µg/mL); in assay [2], 0.311 µM (≈ 0.128 µg/mL); in assay [3], 0.187 µM (≈ 0.0769 µg/mL); in assay [4], 583 µM (≈ 240 µg/mL); in assay [6] it was 0.56 µM (≈ 0.23 µg/mL); in assay [7], 0.933 µM (≈ 0.384 µg/mL). Also, the MIC in assay [8] was 0.933 µM (≈ 0.384 µg/mL). Further, in assay [5], the MCC stood at 972 µM.
In the case of `CC(C)C(=O)Nc1ccc(-c2cn3c(O)c4ncn(COCCO)c4nc3n2)cc1`, the MIC in assay [1] (Human alphaherpesvirus 2) stood at 4.4 µM (≈ 1.81 µg/mL); in assay [2], 4.7 µM (≈ 1.93 µg/mL); in assay [3] it was 4.7 µM (≈ 1.93 µg/mL); in assay [4], 780 µM (≈ 320 µg/mL); in assay [6] it was 2.8 µM (≈ 1.15 µg/mL); in assay [7], 4.7 µM (≈ 1.93 µg/mL). In assay [8], this molecule gave an MIC of 4.7 µM (≈ 1.93 µg/mL). Also, the MCC in assay [5] worked out at 975 µM.
On to `OCC(CO)OCn1cnc2c(O)n3cc(-c4ccc(O)cc4)nc3nc21`, for which the MIC in assay [1] (Human alphaherpesvirus 2) was determined as 0.96 µM (≈ 0.356 µg/mL); in assay [2], 0.041 µM (≈ 0.0152 µg/mL); in assay [3] it was 0.207 µM (≈ 0.0769 µg/mL); in assay [4], 69 µM (≈ 25.6 µg/mL); in assay [6], 0.041 µM (≈ 0.0152 µg/mL); in assay [7], 0.207 µM (≈ 0.0769 µg/mL). In addition, the MIC in assay [8] was 0.207 µM (≈ 0.0769 µg/mL). In addition, the MCC in assay [5] was 1080 µM.
Consider `CC(C)C(=O)Oc1ccc(-c2cn3c(O)c4ncn(COC(CO)CO)c4nc3n2)cc1`, for which the MIC in assay [1] (Human alphaherpesvirus 2) came out at 0.116 µM (≈ 0.0512 µg/mL); in assay [2] it was 0.035 µM (≈ 0.0155 µg/mL); in assay [3], 0.174 µM (≈ 0.0768 µg/mL); in assay [4], 22 µM (≈ 9.71 µg/mL); in assay [6] it was 0.116 µM (≈ 0.0512 µg/mL); in assay [7], 0.174 µM (≈ 0.0768 µg/mL). For the same molecule, in assay [8], the MIC came to 0.87 µM (≈ 0.384 µg/mL). For the same molecule, the MCC in assay [5] was 906 µM.
For `O=C(Oc1ccccc1)Oc1ccc(-c2cn3c(O)c4ncn(COCCO)c4nc3n2)cc1`, the MIC in assay [1] (Human alphaherpesvirus 2) amounted to 0.83 µM (≈ 0.383 µg/mL); in assay [2], 0.166 µM (≈ 0.0766 µg/mL); in assay [3], 0.166 µM (≈ 0.0766 µg/mL); in assay [4], 694 µM (≈ 320 µg/mL); in assay [6], 0.832 µM (≈ 0.384 µg/mL); in assay [7] it was 0.832 µM (≈ 0.384 µg/mL). In assay [8], the MIC stood at 0.832 µM (≈ 0.384 µg/mL). In addition, the MCC in assay [5] was found to be 867 µM.
For `OCCOCn1cnc2c(O)n3cc(-c4ccc(O)cc4)nc3nc21`, the MIC in assay [1] (Human alphaherpesvirus 2) is 0.675 µM (≈ 0.23 µg/mL); in assay [2] it was 0.225 µM (≈ 0.0768 µg/mL); in assay [3], 0.225 µM (≈ 0.0768 µg/mL); in assay [4], 234 µM (≈ 79.9 µg/mL); in assay [6] it was 0.675 µM (≈ 0.23 µg/mL); in assay [7], 0.225 µM (≈ 0.0768 µg/mL). The same molecule gave an MIC in assay [8] of 0.375 µM (≈ 0.128 µg/mL). In assay [5], the MCC is 703 µM.
With `CC(=O)Oc1ccc(-c2cn3c(O)c4ncn(COC(CO)CO)c4nc3n2)cc1`, the MIC in assay [1] (Human alphaherpesvirus 2) was 97 µM (≈ 40.1 µg/mL); in assay [2], 0.062 µM (≈ 0.0256 µg/mL); in assay [3], 0.186 µM (≈ 0.0769 µg/mL); in assay [4], 23 µM (≈ 9.51 µg/mL); in assay [6], 0.049 µM (≈ 0.0203 µg/mL); in assay [7] it was 0.186 µM (≈ 0.0769 µg/mL). For the same molecule, the MIC in assay [8] amounted to 0.186 µM (≈ 0.0769 µg/mL). The MCC in assay [5] was found to be 968 µM.
With `NC(=O)Nc1ccc(-c2cn3c(O)c4ncn(COCCO)c4nc3n2)cc1`, the MIC in assay [1] (Human alphaherpesvirus 2) was 15 µM (≈ 5.75 µg/mL); in assay [2], 5 µM (≈ 1.92 µg/mL); in assay [3], 5 µM (≈ 1.92 µg/mL); in assay [4], 126 µM (≈ 48.3 µg/mL); in assay [6], 15 µM (≈ 5.75 µg/mL); in assay [7], 8.3 µM (≈ 3.18 µg/mL). Moreover, the MIC in assay [8] was determined as 8.3 µM (≈ 3.18 µg/mL). For the same molecule, the MCC in assay [5] came to 209 µM.
Consider `CC(=O)Oc1ccc(-c2cn3c(O)c4ncn(COCCO)c4nc3n2)cc1`, for which the MIC turned out to be 0.601 µM (≈ 0.23 µg/mL) in assay [1] (Human alphaherpesvirus 1); 0.2 µM (≈ 0.0767 µg/mL) in assay [2]; 0.2 µM (≈ 0.0767 µg/mL) in assay [3]; 626 µM (≈ 240 µg/mL) in assay [4]; 0.601 µM (≈ 0.23 µg/mL) in assay [6]; 0.2 µM (≈ 0.0767 µg/mL) in assay [7]. In addition, the MIC in assay [8] turned out to be 0.2 µM (≈ 0.0767 µg/mL). Also, in assay [5], the MCC was determined as 1040 µM.
In the case of `Nc1nc2c(ncn2COCCO)c(=O)[nH]1` [ACYCLOVIR], the MIC in assay [1] (Human alphaherpesvirus 2) came to 0.242 µM (≈ 0.0545 µg/mL); in assay [2], 0.341 µM (≈ 0.0768 µg/mL); in assay [3] it was 0.341 µM (≈ 0.0768 µg/mL); in assay [4], 249 µM (≈ 56.1 µg/mL); in assay [6], 0.341 µM (≈ 0.0768 µg/mL); in assay [7], 1 µM (≈ 0.225 µg/mL). Further, the MIC in assay [8] is 1 µM (≈ 0.225 µg/mL). Besides, the MCC in assay [5] is 1780 µM.
For the molecule `Nc1nc2c(ncn2COC(CO)CO)c(=O)[nH]1` [GANCICLOVIR], the MIC was found to be 0.06 µM (≈ 0.0153 µg/mL) in assay [1] (Human alphaherpesvirus 2); 0.045 µM (≈ 0.0115 µg/mL) in assay [2]; 0.04 µM (≈ 0.0102 µg/mL) in assay [3]; 7.5 µM (≈ 1.91 µg/mL) in assay [4]; 0.03 µM (≈ 0.00766 µg/mL) in assay [6]; 0.045 µM (≈ 0.0115 µg/mL) in assay [7]. The same molecule registered an MIC in assay [8] of 0.1 µM (≈ 0.0255 µg/mL). The MCC in assay [5] came out at 392 µM.
